What all share (assay type): functional
Assay [1] relates to Plasmodium berghei. In words: Reduced parasitemia in Plasmodium berghei infected NMRI mice (Mus musculus). Details: concentration or dose not given beside the values. An outline of the steps:
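P. berghei GFP ANKA infection (2 × 10⁷ parasitized erythrocytes i.v., day 0) in NMRI mice, n = 3 per group. One oral dose of 1 × 30 mg/kg at 24 h postinfection, in Tween 80/ethanol 70/30 diluted 10× with water. Blood parasitemia on day 3 postinfection by flow cytometry, given as % suppression against untreated infected mice.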

The test system of assay [2] is Plasmodium berghei. Put plainly: Antimalarial survival activity in Plasmodium berghei infected NMRI mice (Mus musculus) at 30 mg/kg peroral dose. Particulars: route oral. The gist of the method: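 NMRI mice were infected intravenously on day 0 with 2 × 10⁷ P. berghei GFP ANKA parasitized erythrocytes. One oral dose of 30 mg/kg was given 24 h postinfection in 70/30 Tween 80/ethanol diluted 10× with water, at 10 mL/kg; n = 3 per group. Read-out is average survival in days after infection.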

Assay [3] concerns Plasmodium berghei. Put plainly: Antimalarial survival activity in Plasmodium berghei infected NMRI mice (Mus musculus) at 30 mg/kg peroral dose (3x daily). As to conditions: route oral. The gist of the method:
(§1)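 P. berghei GFP ANKA, 2 × 10⁷ parasitized erythrocytes given intravenously to NMRI mice on day 0. Compound in 70/30 Tween 80/ethanol, diluted 10× with water, given orally at 10 mL/kg at 24, 48 and 72 h postinfection; n = 3 per group. Read-out is average survival in days after infection, with individual survival also given. Cure means no blood parasites by flow cytometry on day 30.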

The subject of assay [4] is Plasmodium berghei. In words: Antimalarial activity as survival time in Plasmodium berghei-infected NMRI mice (Mus musculus) at 10 mg/kg peroral dose three times daily. Particulars: route oral. The gist of the method: as §1

`C[C@H]1[C@@H](CC(C[C@H]2O[C@@H]3O[C@]4(C)CC[C@H]5[C@H](C)CC[C@@H]([C@H]2C)[C@@]35OO4)=NNC(=O)c2ccncc2)O[C@@H]2O[C@]3(C)CC[C@H]4[C@H](C)CC[C@@H]1[C@@]24OO3` yielded an Activity in assay [1] of 99.4%. Also, the Survival in assay [2] is 10 days; in assay [3] it was “>=30 day”; in assay [4], 17.7 days.
Take `Cc1noc(C(C[C@H]2O[C@@H]3O[C@]4(C)CC[C@H]5[C@H](C)CC[C@@H]([C@H]2C)[C@@]35OO4)C[C@H]2O[C@@H]3O[C@]4(C)CC[C@H]5[C@H](C)CC[C@@H]([C@H]2C)[C@@]35OO4)n1` (stereo partly specified): in assay [1], the Activity is given as 98.9%. The same molecule returned a Survival in assay [2] of 13.7 days.
`C[C@H]1[C@@H](CC(C[C@H]2O[C@@H]3O[C@]4(C)CC[C@H]5[C@H](C)CC[C@@H]([C@H]2C)[C@@]35OO4)C(=O)NCc2ccncc2)O[C@@H]2O[C@]3(C)CC[C@H]4[C@H](C)CC[C@@H]1[C@@]24OO3` (stereo partly specified): the Survival came out at 11.3 days in assay [3] and 7 days in assay [4].
The molecule `C[C@H]1[C@@H](CC(O)(COCc2ccncc2)C[C@H]2O[C@@H]3O[C@]4(C)CC[C@H]5[C@H](C)CC[C@@H]([C@H]2C)[C@@]35OO4)O[C@@H]2O[C@]3(C)CC[C@H]4[C@H](C)CC[C@@H]1[C@@]24OO3` (stereo partly specified) yielded an Activity in assay [1] of 99.2%. The Survival in assay [2] is 10 days; in assay [3] it was “>=30 day”; in assay [4] it was 14.7 days.
On to `CCOP(=S)(OCC)OCC(C[C@H]1O[C@@H]2O[C@]3(C)CC[C@H]4[C@H](C)CC[C@@H]([C@H]1C)[C@@]24OO3)C[C@H]1O[C@@H]2O[C@]3(C)CC[C@H]4[C@H](C)CC[C@@H]([C@H]1C)[C@@]24OO3` (stereo partly specified), for which the results for the Survival in assay [3] and in assay [4] were 24.7 days and 7.7 days, respectively.
`C[C@@H]1CC[C@H]2[C@@H](C)C(OC(=O)CCC(=O)[O-])O[C@@H]3O[C@]4(C)CC[C@@H]1[C@]32OO4.[Na+]` (stereo partly specified) gave an Activity in assay [1] of 92%. Further, the Survival stood at 7.6 days in assay [2] and 7.2 days in assay [3].
Consider `C[C@H]1[C@@H](CC2(C[C@H]3O[C@@H]4O[C@]5(C)CC[C@H]6[C@H](C)CC[C@@H]([C@H]3C)[C@@]46OO5)COC3(CCOCC3)O2)O[C@@H]2O[C@]3(C)CC[C@H]4[C@H](C)CC[C@@H]1[C@@]24OO3` (stereo partly specified), for which, in assay [1], the Activity is recorded as 99.5%. Further, the Survival is 9 days in assay [2], “>=30 day” in assay [3] and 15.7 days in assay [4].
In the case of `C[C@H]1[C@@H](CC2(C[C@H]3O[C@@H]4O[C@]5(C)CC[C@H]6[C@H](C)CC[C@@H]([C@H]3C)[C@@]46OO5)COC3(CCS(=O)(=O)CC3)O2)O[C@@H]2O[C@]3(C)CC[C@H]4[C@H](C)CC[C@@H]1[C@@]24OO3`, the Survival entry in assay [3] was “>=30 day”; in assay [4], 8.3 days.
`C[C@H]1[C@@H](CC2(C[C@H]3O[C@@H]4O[C@]5(C)CC[C@H]6[C@H](C)CC[C@@H]([C@H]3C)[C@@]46OO5)COC3(CCC(=O)CC3)O2)O[C@@H]2O[C@]3(C)CC[C@H]4[C@H](C)CC[C@@H]1[C@@]24OO3` (stereo partly specified) displayed an Activity in assay [1] of 99.6%. The values for the Survival in assay [2], in assay [3] and in assay [4] were 8.3 days, “>=30 day” and 16.3 days, respectively.
On to `C[C@H]1[C@@H](CC(C[C@H]2O[C@@H]3O[C@]4(C)CC[C@H]5[C@H](C)CC[C@@H]([C@H]2C)[C@@]35OO4)c2nnc(-c3ccc(F)cc3)o2)O[C@@H]2O[C@]3(C)CC[C@H]4[C@H](C)CC[C@@H]1[C@@]24OO3` (stereo partly specified), for which, in assay [1], the Activity is listed as 98.8%. In addition, the Survival in assay [2] stood at 10 days.
Turning to `CCOC(=O)N1CCC2(CC1)OCC(C[C@H]1O[C@@H]3O[C@]4(C)CC[C@H]5[C@H](C)CC[C@@H]([C@H]1C)[C@@]35OO4)(C[C@H]1O[C@@H]3O[C@]4(C)CC[C@H]5[C@H](C)CC[C@@H]([C@H]1C)[C@@]35OO4)O2` (stereo partly specified), the Activity in assay [1] is 99.6%. Moreover, the results for the Survival in assay [2], in assay [3] and in assay [4] were 8.7 days, “>=30 day” and 14 days, respectively.
Turning to `C[C@H]1[C@@H](CC2(C[C@H]3O[C@@H]4O[C@]5(C)CC[C@H]6[C@H](C)CC[C@@H]([C@H]3C)[C@@]46OO5)COC3(CCC3)O2)O[C@@H]2O[C@]3(C)CC[C@H]4[C@H](C)CC[C@@H]1[C@@]24OO3` (stereo partly specified), the Survival result was “>=30 day” in assay [3] and 7 days in assay [4].
Consider `Cc1ccc(CNC(=O)C(C[C@H]2O[C@@H]3O[C@]4(C)CC[C@H]5[C@H](C)CC[C@@H]([C@H]2C)[C@@]35OO4)C[C@H]2O[C@@H]3O[C@]4(C)CC[C@H]5[C@H](C)CC[C@@H]([C@H]2C)[C@@]35OO4)cc1` (stereo partly specified), for which the Activity in assay [1] is 99%. Further, the Survival in assay [2] amounted to 10.3 days.
As for `Cc1ccc(COCC(C[C@H]2O[C@@H]3O[C@]4(C)CC[C@H]5[C@H](C)CC[C@@H]([C@H]2C)[C@@]35OO4)C[C@H]2O[C@@H]3O[C@]4(C)CC[C@H]5[C@H](C)CC[C@@H]([C@H]2C)[C@@]35OO4)cc1` (stereo partly specified), the Survival result in assay [3] was “>=30 day”; in assay [4] it was 8 days.
The corresponding values for `CNC(=O)N1CCC2(CC1)OCC(C[C@H]1O[C@@H]3O[C@]4(C)CC[C@H]5[C@H](C)CC[C@@H]([C@H]1C)[C@@]35OO4)(C[C@H]1O[C@@H]3O[C@]4(C)CC[C@H]5[C@H](C)CC[C@@H]([C@H]1C)[C@@]35OO4)O2` (stereo partly specified) are “>=30 day” and 13.3 days.
Taken in the same sequence, the figures for `C[C@H]1[C@@H](CC(O)(COC(=O)c2ccccc2)C[C@H]2O[C@@H]3O[C@]4(C)CC[C@H]5[C@H](C)CC[C@@H]([C@H]2C)[C@@]35OO4)O[C@@H]2O[C@]3(C)CC[C@H]4[C@H](C)CC[C@@H]1[C@@]24OO3` (stereo partly specified) were 20.7 days and 6 days.
Regarding `C[C@H]1[C@@H](CC(C[C@H]2O[C@@H]3O[C@]4(C)CC[C@H]5[C@H](C)CC[C@@H]([C@H]2C)[C@@]35OO4)C(=O)N[C@@H](C)c2ccc(F)cc2)O[C@@H]2O[C@]3(C)CC[C@H]4[C@H](C)CC[C@@H]1[C@@]24OO3` (stereo partly specified), the Activity in assay [1] turned out to be 98.9%. The molecule also yielded a Survival in assay [2] of 12.7 days.
Regarding `C[C@H]1[C@@H](CC(C[C@H]2O[C@@H]3O[C@]4(C)CC[C@H]5[C@H](C)CC[C@@H]([C@H]2C)[C@@]35OO4)C(=O)NCC(C)(C)C)O[C@@H]2O[C@]3(C)CC[C@H]4[C@H](C)CC[C@@H]1[C@@]24OO3` (stereo partly specified), the Survival in assay [3] came to 27.7 days; in assay [4], 6 days.
`C[C@H]1[C@@H](CC(O)(COCC#CCOCc2ccc(F)cc2)C[C@H]2O[C@@H]3O[C@]4(C)CC[C@H]5[C@H](C)CC[C@@H]([C@H]2C)[C@@]35OO4)O[C@@H]2O[C@]3(C)CC[C@H]4[C@H](C)CC[C@@H]1[C@@]24OO3` (stereo partly specified): in assay [1], the Activity stood at 88%. The Survival in assay [2] turned out to be 6.3 days.
`CCN(CC)C(=O)OCC(C[C@H]1O[C@@H]2O[C@]3(C)CC[C@H]4[C@H](C)CC[C@@H]([C@H]1C)[C@@]24OO3)C[C@H]1O[C@@H]2O[C@]3(C)CC[C@H]4[C@H](C)CC[C@@H]([C@H]1C)[C@@]24OO3` (stereo partly specified) had an Activity in assay [1] of 99.3%. Also, the results for the Survival in assay [2], in assay [3] and in assay [4] were 11.7 days, “>=30 day” and 14 days, respectively.
For the molecule `C[C@H]1[C@@H](CC2(C[C@H]3O[C@@H]4O[C@]5(C)CC[C@H]6[C@H](C)CC[C@@H]([C@H]3C)[C@@]46OO5)COC3(CCN(C(=O)c4ccccc4)CC3)O2)O[C@@H]2O[C@]3(C)CC[C@H]4[C@H](C)CC[C@@H]1[C@@]24OO3` (stereo partly specified), in assay [1], the Activity stood at 99%. The figures for the Survival in assay [2] and in assay [4] were 10 days and 15.7 days, respectively.
In turn, `COC(=O)c1ccc(CNC(=O)C(C[C@H]2O[C@@H]3O[C@]4(C)CC[C@H]5[C@H](C)CC[C@@H]([C@H]2C)[C@@]35OO4)C[C@H]2O[C@@H]3O[C@]4(C)CC[C@H]5[C@H](C)CC[C@@H]([C@H]2C)[C@@]35OO4)cc1` (stereo partly specified) yielded a Survival in assay [4] of 10 days.
With `C[C@H]1[C@@H](CC2(C[C@H]3O[C@@H]4O[C@]5(C)CC[C@H]6[C@H](C)CC[C@@H]([C@H]3C)[C@@]46OO5)COCO2)O[C@@H]2O[C@]3(C)CC[C@H]4[C@H](C)CC[C@@H]1[C@@]24OO3` (stereo partly specified), the Survival entry was “>=30 day” in assay [3] and 11 days in assay [4].
The corresponding values for `C[C@H]1[C@@H](CC(C[C@H]2O[C@@H]3O[C@]4(C)CC[C@H]5[C@H](C)CC[C@@H]([C@H]2C)[C@@]35OO4)C(=O)NCC2CCCCC2)O[C@@H]2O[C@]3(C)CC[C@H]4[C@H](C)CC[C@@H]1[C@@]24OO3` (stereo partly specified) are “>=30 day” and 7 days.
